# Legend:
# [1] = test system: tyrosinase; assay: Tyrosinase mediated GSH depletion assay; type: biochemical, Mushroom; conditions: for Tyrosinase GSH depletion (2 h): 100 μM phenolic agent, 200 μM GSH, tyrosinase/O2, 37 °C
# [2] = test system: SK-MEL-28 melanoma cells; assay: MTT cell viability assay, IC50; type: cell-based, human
# [3] = Partition coefficient, distribution coefficient and water solubility
# [4] = no reference given; cited from earlier work
# [5] = test system: amelanotic C32 melanoma cells; assay: Reactive oxygen species; type: cell-based, human; conditions: CAPE 15-300 μM
# How it was run: (§1)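 Cells seeded at 40,000/well in black 96-well plates, 24 h at 37 °C. Medium replaced with 2′,7′-dichlorofluorescein diacetate, then test compound added; fluorescence read from the moment of addition (ex 485, em 535 nm). In SK-MEL-28 only: dicoumarol 10 μM, 1-bromoheptane 75 μM, cyclosporin A 15 μM or trifluoperazine 15 μM included. Six replicates averaged.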
# [6] = test system: MeWo melanoma cells; assay: MTT cell viability assay, MeWo; type: cell-based, human; conditions: CAPE 15 μM, 48 h
# How it was run: (§2)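 24-well plates, 40,000 cells/well (SK-MEL-5 4,000/well) in 400 μL medium with 10% FBS, 24 h adhesion. Media: MEM Alpha for SK-MEL-5, MeWo and C32; DMEM for B16-F0 and B16-F10; McCoy's 5A for Saos-2; Leibovitz's L-15 for SW-620; RPMI for PC-3. Test compound 15 μM for 48 h; MTT 4 h, DMSO solubilisation for 2 h in the dark, A570. Viability relative to each line's untreated control.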
# [7] = test system: SK-MEL-28 melanoma cells; assay: Apoptosis assay; type: cell-based, human; conditions: CAPE 15 μM, 48 h
# How it was run: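 SK-MEL-28 cells seeded at 160,000/well in 6-well plates in MEM and left overnight to attach; some wells transfected with tyrosinase shRNA3 or non-specific shRNA for 24 h. Treated with test compound 15 μM (controls 1% DMSO) for 48 h. Cells detached with versene, washed in PBS, pelleted, stained with annexin V-FITC plus PI in binding buffer for 15 min. Flow cytometry on 10,000 events; annexin+ cells (PI− or PI+) counted apoptotic; triplicates.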
# [8] = test system: osteosarcoma (Saos-2) cells; assay: MTT cell viability assay, Saos-2; type: cell-based, human; conditions: CAPE 15 μM, 48 h
# How it was run: as §2
# [9] = test system: B16-F0 melanoma cells; assay: MTT cell viability assay, B16-F0; type: cell-based, murine; conditions: CAPE 15 μM, 48 h
# How it was run: as §2
# [10] = biological target: T1, horseradish peroxidase (HRP) (Armoracia rusticana, UniProt P00433); assay: Rate of AA and NADH oxidation by HRP/H2O2; type: biochemical
# T1 sequence (P00433 31-338 limits assumed): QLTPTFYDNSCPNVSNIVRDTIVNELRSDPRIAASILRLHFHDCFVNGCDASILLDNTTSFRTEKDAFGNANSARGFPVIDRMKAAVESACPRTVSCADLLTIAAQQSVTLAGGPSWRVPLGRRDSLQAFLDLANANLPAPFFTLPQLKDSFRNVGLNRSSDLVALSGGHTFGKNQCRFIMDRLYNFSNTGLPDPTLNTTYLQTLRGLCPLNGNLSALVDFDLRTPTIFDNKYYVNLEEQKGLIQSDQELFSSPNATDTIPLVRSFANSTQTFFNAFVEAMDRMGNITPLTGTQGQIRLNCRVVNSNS
# [11] = test system: tyrosinase; assay: Rate of AA and NADH oxidation by tyrosinase/O2; type: biochemical, Mushroom
# [12] = test system: B16-F10 melanoma cells; assay: MTT cell viability assay, B16-F10; type: cell-based, murine; conditions: CAPE 15 μM, 48 h
# How it was run: as §2
# [13] = test system: human leukemia HL-60 cells; conditions: read-out: IC50, growth arrest; 48 h; cited from earlier work
# [14] = test system: colorectal adenocarcinoma (SW-620) cells; assay: MTT cell viability assay, SW-620; type: cell-based, human; conditions: CAPE 15 μM, 48 h
# How it was run: as §2
# [15] = test system: oral cancer cells; conditions: read-out: IC50, cytotoxicity; 48 h; cited from earlier work
# [16] = test system: SK-MEL-28 melanoma cells; assay: MTT assay using biochemical modulators in SK-MEL-28 melanoma cells; type: cell-based, human; conditions: 48 h
# How it was run: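 SK-MEL-28 cells in MEM Alpha with 10% FBS, 40,000/well in 24-well plates, 24 h to adhere. DMSO-dissolved modulators (1-bromoheptane 75 μM, dicoumarol 10 μM, cyclosporin A 15 μM, trifluoperazine 15 μM) added 20 min before test compound. Viability by MTT 48 h after compound addition: 4 h with dye, DMSO solubilisation for 2 h in the dark, A570.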
# [17] = test system: amelanotic C32 melanoma cells; assay: Intracellular GSH measurement, C32; type: cell-based, human; conditions: 2 h
# How it was run: (§3)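 Cells from 90-95% confluent cultures seeded at 1 million cells/mL in MEM Alpha with 10% FBS in 24-well plates, 3 h at 37 °C, then given 1 mL medium with test compound (15-200 μM) for 1, 2 or 3 h. Detached with trypsin-EDTA, lysed with 3% sulphosalicylic acid, spun at 14,000 rpm and 4 °C for 10 min; supernatant diluted 10-fold. GSH by DTNB/NADPH (0.3 mM)/GSSG reductase recycling, A405 every 30 s over 4 min.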
# [18] = test system: melanocytic SK-MEL-28 cells; assay: Intracellular GSH measurement, SK-MEL-28; type: cell-based, human; conditions: 2 h
# How it was run: as §3
# [19] = test system: SK-MEL-28 cells; assay: Mitochondrial membrane potential; type: cell-based, human
# How it was run: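 SK-MEL-28 cells seeded at 160,000/well in 6-well plates in MEM and left overnight; cyclosporin A 15 μM or ethylenediamine 1 mM added 24 h before test compound (15-50 μM; controls 1% DMSO). After 48 h, TMRM added for 30 min at 37 °C in the dark. Cells detached with versene, pelleted, resuspended in PBS. Flow cytometry on 10,000 events; arithmetic mean fluorescence, triplicates.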
# [20] = test system: SK-MEL-28 cells; assay: MTT assay in tyrosinase shRNA transfected SK-MEL-28 cells; type: cell-based, human; conditions: CAPE 15 μM, 48 h
# How it was run: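 SK-MEL-28 cells seeded at 160,000/well in 6-well plates; after 24 h transfected with tyrosinase shRNA clone (FuGENE6). 24 h later, untransfected, tyrosinase-shRNA and non-specific shRNA cells given test compound 15 μM for a further 48 h. Viability by MTT: 4 h with dye, DMSO solubilisation for 2 h at room temperature in the dark, A570. Three experiments averaged.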
# [21] = test system: amelanotic SK-MEL-24 cells; assay: MTT cell viability assay, SK-MEL-24; type: cell-based, human; conditions: CAPE 15 μM, 48 h
# [22] = test system: SK-MEL-5 melanoma cells; assay: MTT cell viability assay, SK-MEL-5; type: cell-based, human; conditions: CAPE 15 μM, 48 h
# How it was run: as §2
# [23] = test system: melanocytic SK-MEL-28 melanoma cells; assay: Reactive oxygen species; type: cell-based, human
# How it was run: as §1
# [24] = test system: SV40 transformed keratinocytes; conditions: read-out: IC50, inhibition of proliferation; 48 h; cited from earlier work
# [25] = test system: CYP2E1 induced rat liver microsomes; assay: GSH depletion by rat liver P450 microsomal preparation/NADPH/O2; conditions: CYP2E1 pyrazole induced microsomes, 2 h incubation
# [26] = UV-VIS spectroscopy, stability of CAPE alone in solution; type: physicochemical; conditions: CAPE 100 μM alone, phosphate buffer pH 7.4
# How it was run: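 Test compound 100 μM alone in 0.1 M phosphate buffer, pH 7.4, containing 1 mM DETAPAC; UV-visible spectrum recorded as the no-enzyme control for spectra of enzymatic oxidation, which were taken every two minutes.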
# [27] = test system: prostate (PC-3) cells; assay: MTT cell viability assay, PC-3; type: cell-based, human; conditions: CAPE 15 μM, 48 h
# How it was run: as §2
# [28] = test system: amelanotic C32 cells; assay: MTT cell viability assay, C32; type: cell-based, human; conditions: CAPE 15 μM, 48 h
# How it was run: as §2
smiles,measurement,setting,value
"O=C(O)C=Cc1ccc(O)cc1 [4-HCA, 4-hydroxycinnamic acid]",Tyrosinase GSH depletion (2 h),[1],16±3%
same,LD50 (day 2) SK-MEL-28,"[2]; MTT assay, 48 h incubation",4.4 mM
"O=C(O)CCc1ccc(O)cc1 [4-HPP, 4-hydroxypropionic acid]",Tyrosinase GSH depletion (2 h),[1],42±2%
same,LD50 (day 2) SK-MEL-28,"[2]; MTT assay, 48 h incubation",1.5 mM
"O=C(O)/C=C/c1ccc(O)c(O)c1 [CA, caffeic acid]",water solubility relative to CAPE,[3]; from LogW,45 fold
same,ionized at physiological pH,[3]; pH 7.4,more than 99%
same,pKa value of the carboxylic moiety,[4],4.62
same,Tyrosinase GSH depletion (2 h),[1],200±6%
same,LD50 (day 2) SK-MEL-28,"[2]; MTT assay, 48 h incubation",2.3 mM
"O=C(/C=C/c1ccc(O)c(O)c1)OCCc1ccccc1 [CAPE, Caffeic Acid Phenylethyl Ester]",ROS formation,[5],no significant ROS was formed
same,cell viability,[6],51±6%
same,apoptotic cell death,[7],12.5±0.7%
same,increase in apoptotic cell death in comparison to untreated control cells,[7],2.5 fold
same,cell viability,[8],90±6%
same,cell viability,[9],58±6%
same,Rate of NADH oxidation by HRP/H2O2,"[10]; HRP 2 μM, H2O2 100 μM",867 μM (AA and NADH depletion)/CAPE (μM)/HRP (μM)/min
same,Rate of AA oxidation by HRP/H2O2 in the presence of GSH,[10]; with GSH,10 μM GSH depletion/CAPE (μM)/HRP (μM)/min
same,Rate of NADH oxidation by HRP/H2O2 in the presence of GSH,[10]; with GSH,5 μM GSH depletion/CAPE (μM)/HRP (μM)/min
same,Rate of NADH oxidation by tyrosinase/O2,"[11]; CAPE 100 μM, tyrosinase 5 U/mL, NADH 200 μM, pH 7.4",10 nM (AA and NADH depletion)/CAPE (μM)/tyrosinase (U/mL)/min
same,Rate of NADH oxidation by tyrosinase/O2 in the presence of GSH,[11]; with GSH 200 μM,0.08 nM GSH depletion/CAPE (μM)/tyrosinase (U/mL)/min
same,cell viability,[12],60±4%
same,IC50,[13],2.5 µM
same,cell viability,[14],89±3%
same,IC50,[15],75 µM
same,increase of CAPE toxicity by 1-bromoheptane (BH),[16]; CAPE 7.5 μM + BH 75 μM,26%
same,enhancement of CAPE toxicity by dicoumarol,[16]; CAPE 7.5 μM + dicoumarol 10 μM,39%
same,"viability, CAPE incubated alone",[16]; CAPE 30 μM,23±2%
same,intracellular GSH depleted,[17]; CAPE 15 μM,3±2%
same,intracellular GSH depleted,[17]; CAPE 50 μM,10±2%
same,intracellular GSH depleted,[17]; CAPE 100 μM,13±3%
same,intracellular GSH depleted,[17]; CAPE 200 μM,24±2%
same,intracellular GSH depleted,[18]; CAPE 15 μM,11±4%
same,intracellular GSH depleted,[18]; CAPE 50 μM,19±2%
same,intracellular GSH depleted,[18]; CAPE 100 μM,26±1%
same,intracellular GSH depleted,[18]; CAPE 200 μM,54±1%
same,ionized at physiological pH,[3]; pH 7.4,not significantly ionized
same,lipid solubility relative to caffeic acid (antilog LogD),[3]; pH 7.4,"40,000 fold"
same,decrease in mitochondrial membrane potential,[19]; CAPE 15 μM,17±1%
same,decrease in mitochondrial membrane potential in the presence of CS,[19]; CAPE 15 μM + CS 15 μM,8±1%
same,decrease in mitochondrial membrane potential in the presence of ethylenediamine,[19]; CAPE 15 μM + ethylenediamine 1 mM,4±1%
same,decrease in mitochondrial membrane potential,[19]; CAPE 30 μM,20±2%
same,decrease in mitochondrial membrane potential in the presence of CS,[19]; CAPE 30 μM + CS 15 μM,12±1%
same,decrease in mitochondrial membrane potential in the presence of ethylenediamine,[19]; CAPE 30 μM + ethylenediamine 1 mM,10±1%
same,"cell viability, tyrosinase shRNA transfected cells",[20],87±5%
same,"cell viability, untransfected cells",[20],43±6%
same,cell viability,[21],81±7%
same,cell viability,[22],57±3%
same,"ROS formation, CAPE + BH",[23]; BH 75 μM,11±2 fold
same,"ROS formation, CAPE + TF","[23]; CAPE 15 μM + TF 15 μM, 40 min",5±1 fold
same,"ROS formation, CAPE alone","[23]; CAPE 15 μM, 40 min",8±1 fold
same,ROS formation,"[23]; CAPE 15-300 μM, various time points",concentration- and time-dependent escalation in ROS formation
same,"ROS formation, CAPE + CS",[23]; CS 15 μM,4±1 fold
same,"ROS formation, CAPE + DC",[23]; DC 10 μM,12±2 fold
same,IC50,[24],7 µM
same,"GSH depleted per mole of CAPE, rat liver microsomes",[25],0.5 mole GSH per one mole of CAPE
same,Tyrosinase GSH depletion (2 h),[1],82±6%
same,"GSH depleted per mole of CAPE, tyrosinase/O2",[1]; 2 h incubation,0.8 mole GSH per mole of CAPE
same,stability of spectrum in solution (auto-oxidation),[26],stable
same,cell viability,[27],88±3%
same,cell viability,[28],86±4%
same,LD50 (day 2) SK-MEL-28 / IC50 (48 h),"[2]; MTT assay, 48 h incubation",15 µM
same,"toxicity relative to caffeic acid, based on IC50 (48 h)",[2]; SK-MEL-28,153 fold

# Reference: PMC2932756 (Chemico-biological interactions, 2010)
